# NPY-Y1 PAM-ag = NPY-Y1 receptor potentiators or agonists, primary screen, cell-based. Neuropeptide Y receptor type 1 (Homo sapiens), P25929. NPY-Y1 expressing cells, potentiator/agonist activation. activation, % at 3.6 µM. 0.37% of 220,000 active; in the data active = activation above about 33%, passing the limit was not always enough;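 note: cells stimulated with NPY at EC10 then isoproterenol at EC100; 0% = low agonist plus stimulus and 100% = saturating agonist plus stimulus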
# Target sequence (P25929 whole entry, looked up): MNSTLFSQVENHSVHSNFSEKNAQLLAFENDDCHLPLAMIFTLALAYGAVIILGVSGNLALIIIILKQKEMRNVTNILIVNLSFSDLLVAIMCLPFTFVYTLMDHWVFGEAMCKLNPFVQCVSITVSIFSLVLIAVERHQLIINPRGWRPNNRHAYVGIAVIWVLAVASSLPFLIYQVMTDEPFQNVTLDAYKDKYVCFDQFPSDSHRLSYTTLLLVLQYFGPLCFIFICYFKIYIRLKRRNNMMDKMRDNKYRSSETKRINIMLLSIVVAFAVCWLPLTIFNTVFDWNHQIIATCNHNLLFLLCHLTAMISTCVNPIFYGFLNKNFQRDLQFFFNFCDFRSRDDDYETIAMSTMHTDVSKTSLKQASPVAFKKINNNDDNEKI
# NPY-Y2 antag = NPY-Y2 receptor antagonists, primary screen, cell-based; NPY-Y2 expressing cells, antagonist mode; 0.99% of 140,000 active; Neuropeptide Y receptor type 2 (Homo sapiens), P49146; inhibition, % at 2.7 µM; in the data active = inhibition above about 17%;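 note: 0% = vehicle with agonist challenge and 100% = reference antagonist with challenge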
# NPY-Y1 antag = NPY-Y1 receptor antagonists, primary screen, cell-based | Neuropeptide Y receptor type 1 (Homo sapiens), P25929 | HEK293-CNG Y1 cells, membrane potential fluorescence; NPY at EC95, then isoproterenol | inhibition, % at 3.6 µM | 1% of 200,000 active | AID 1040, 2008;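 active = inhibition above the campaign mean inhibition of all tested compounds plus 3 SD, cut at about 20% in these data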;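 note: 0% = DMSO wells given NPY plus isoproterenol and 100% = isoproterenol alone without NPY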
#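 Benchmarks – high control isoproterenol alone, low control NPY with isoproterenol · Material – HEK293 Y1/CNG channel cell line · Times – dye 3 h, compound 60 min room temperature, stimulation 45 min · Probe or stimulus – NPY (25 nM), isoproterenol (1 µM), Ro 20-1724 (25 µM) · Evaluation – % inhibition of NPY effect · Signal – fluorescence, membrane potential probe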
# Measles CPE = compounds protecting cells from measles virus cytopathic effect, primary screen, measles RdRp inhibitor project, single point, MLSMR library, absorbance. Measles virus-infected cells, CPE protection. protection (pct of control), % at 4 µM. 1.5% of 140,000 active. AID 841, 2007; in the data active = protection mostly above about 24%, no sharp cut-off; inactive = mostly below about 26%
# MDM2 E3 inh = MDM2-luciferase reporter signal enhancers, primary screen, MDM2 E3 ligase inhibitor project, cell-based, luminescence, 1536-well | E3 ubiquitin-protein ligase Mdm2 (Homo sapiens), Q00987 | cell-based MDM2 ubiquitination luciferase reporter, 2 h; 0 = plate control, 100 = twice control, blank-subtracted | signal enhancement, % at 5 µM | 0.11% of 210,000 active | AID 1230, 2008;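 active = signal enhancement of 30% or more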;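 note: luminescence tracks abundance of the self-degrading MDM2-luciferase fusion protein; higher signal means inhibition of MDM2 E3 ligase activity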
#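 system = mammalian cells stably expressing self-ubiquitinating, self-degrading MDM2 E3–luciferase fusion | quantity = 2000 cells per well seeded | incubation = 4 h cell settling then 2 h compound exposure, 37 °C | signal = SteadyLite luminescence, 15 min reagent step | benchmarks = plate control and blank wells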
# NPY2 pot ag = NPY-Y2 potentiators or agonists, primary screen, cell-based | Neuropeptide Y receptor type 2 (Homo sapiens), P49146 | cells expressing NPY-Y2, potentiator/agonist read-out | activation, % at 3.6 µM | 0.45% of 220,000 active; in the data active = activation above about 27%;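 note: cells stimulated with NPY near EC25 plus isoproterenol at EC100; 0% = vehicle plus submaximal agonist and 100% = vehicle plus saturating agonist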
# Starred values were filed as active, the others as inactive; nt = not tested or not shown. Only some compounds are listed: those with a hit (about 2.8% of all), similar ones and a draw of the others.
SMILES,NPY-Y1 PAM-ag,NPY-Y2 antag,NPY-Y1 antag,Measles CPE,MDM2 E3 inh,NPY2 pot ag
COc1ccc(-n2c(O)c(C(C)=NCCc3c[nH]c4ccccc34)c(=O)[nH]c2=O)cc1,-10,nt,nt,nt,-6,3
Cc1ccc(OP(=O)(O)Oc2ccc(C)cc2)cc1,-17,12,26*,nt,nt,-13
CC(CCc1ccccc1)NC(C)C(O)c1ccc(O)cc1 (centres undefined),92*,4,-9,14,nt,86*
Cc1nc2ccccc2c(=O)n1-c1ccc(F)cc1,1,0,2,31*,-9,2
COc1ccc(CN2CCCCC2c2cccnc2)cc1C (centres undefined),13,0,6,38*,-22,10
Clc1ccc2c(c1)C(c1ccccc1Cl)=NCc1nnc(N3CCN(CCOc4ccccc4)CC3)n1-2,-42,8,4,28*,-9,-14
C=CCn1c(O)c(C(C)=NCCc2ccccc2)c(=O)[nH]c1=O,-1,7,1,24*,-2,-4
O=C(c1ccc2c3c(cccc13)CC2)C1CCCN(CC2CC2)C1 (centres undefined),-28,nt,18,nt,-3,-12
Cc1cc(OC(=O)CCNC(=O)OC(C)(C)C)c2c3c(c(=O)oc2c1)CCC3,-13,-4,1,5,-31,68*
C[C@@H]1O[C@@H](O[C@H]2C[C@@H](O)[C@]3(CO)[C@H]4[C@H](O)C[C@]5(C)[C@@H](C6=CC(=O)OC6)CC[C@]5(O)[C@@H]4CC[C@]3(O)C2)[C@H](O)[C@H](O)[C@H]1O,-79,22*,34*,-1,nt,-22
Cc1ccc2cc3cc(C(=O)N4CCC5(CC4)OCCO5)oc3nc2c1,-25,-1,5,6,-14,-1
CC(=O)NC1CC2CCCC(C1)N2 (centres undefined),10,1,3,28,-13,9
COC(=O)[C@@H]1C[C@H]1[C@@H](NP(=O)(c1ccccc1)c1ccccc1)c1ccccc1,4,4,6,4,nt,-11
O=C(O)Cn1cc(C(=O)c2ccccc2)c2ccccc21,-16,-1,-6,40*,-1,-9
O=[N+]([O-])NC1=NCN(Cc2ccco2)CN1Cc1ccco1,4,1,-6,13,nt,-6
CCCCCc1nc2c(c(=O)c3ccccc3n2C)c(=O)n1C1CCCCCC1,11,6,6,26,-17,-8
O=c1c(C=NCc2cccs2)c(O)n(C2CCCCC2)c(=O)n1C1CCCCC1,-2,1,-2,41,-3,5
O=C(Nc1cccc2ccccc12)c1nn(C23CC4CC(CC(C4)C2)C3)cc1Br,-8,3,4,38*,-1,-7
Clc1ccc(OCC#CCN2CCCC2)cc1,-8,nt,7,nt,-9,3
C[C@H]1O[C@@H](O[C@H]2[C@@H](O)C[C@H](O[C@H]3[C@@H](O)C[C@H](O[C@H]4CC[C@@]5(C)[C@H](CC[C@@H]6[C@@H]5CC[C@]5(C)[C@@H](C7=CC(=O)OC7)CC[C@]65O)C4)O[C@@H]3C)O[C@@H]2C)C[C@H](O)[C@@H]1O,-82,45*,51*,0,nt,-18
C(=NC12CN3CN(CN(C3)C1)C2)c1cccs1,4,2,2,55*,5,5
C=C[C@@H]1C[C@@]1(C)[C@@H](NP(=O)(c1ccccc1)c1ccccc1)c1ccccc1,-34,23*,38*,13,nt,-6
O=C(c1ccco1)c1cn(Cc2ccccc2)c2ccccc12,-41,16,7,5,1,-3
Cc1nc(SCc2c(Cl)cccc2Cl)nc(OC(=O)N(C)C)c1C,-1,nt,nt,nt,-9,12
